The record followed here is ChEMBL document CHEMBL4665830, “Self-Adjuvanting Cancer Vaccines from Conjugation-Ready Lipid A Analogues and Synthetic Long Peptides” (J Med Chem, 2020).

The source made the active and inactive calls. The rule behind the calls is not given here. Where a SMILES comes first, the peptide text is derived from it. [ ]: non-standard residue; d: D form. The star is where a group is joined. X1 = CCCCCCCCCCC[C@H](CC(=O)N[C@H]1[C@H](OC[C@H](NC(=O)C[C@@H](CCCCCCCCCCC)OC(=O)CCCCCCCCC)C(=O)O)O[C@H](CNC(=O)COCCOCCOCCNC(=O)CCCN2C(=O)CC(*)C2=O)[C@@H](OP(=O)(O)O)[C@@H]1OC(=O)C[C@@H](CCCCCCCCCCC)OC(=O)CCCCCCCCC)OC(=O)CCCCCCCCC; X2 = CCCCCCCCCCC[C@H](CC(=O)N[C@H]1[C@H](OC[C@H](NC(=O)C[C@@H](CCCCCCCCCCC)OC(=O)CCCCCCCCC)C(=O)O)O[C@H](COC(=O)COCCOCCOCCNC(=O)CCCN2C(=O)CC(*)C2=O)[C@@H](OP(=O)(O)O)[C@@H]1OC(=O)C[C@@H](CCCCCCCCCCC)OC(=O)CCCCCCCCC)OC(=O)CCCCCCCCC; Mpa = O=C(O)CCS

The target in assay [1] is T1, Toll-like receptor 4 (Mus musculus) (UniProt Q9QUK6).
T1 sequence (whole entry): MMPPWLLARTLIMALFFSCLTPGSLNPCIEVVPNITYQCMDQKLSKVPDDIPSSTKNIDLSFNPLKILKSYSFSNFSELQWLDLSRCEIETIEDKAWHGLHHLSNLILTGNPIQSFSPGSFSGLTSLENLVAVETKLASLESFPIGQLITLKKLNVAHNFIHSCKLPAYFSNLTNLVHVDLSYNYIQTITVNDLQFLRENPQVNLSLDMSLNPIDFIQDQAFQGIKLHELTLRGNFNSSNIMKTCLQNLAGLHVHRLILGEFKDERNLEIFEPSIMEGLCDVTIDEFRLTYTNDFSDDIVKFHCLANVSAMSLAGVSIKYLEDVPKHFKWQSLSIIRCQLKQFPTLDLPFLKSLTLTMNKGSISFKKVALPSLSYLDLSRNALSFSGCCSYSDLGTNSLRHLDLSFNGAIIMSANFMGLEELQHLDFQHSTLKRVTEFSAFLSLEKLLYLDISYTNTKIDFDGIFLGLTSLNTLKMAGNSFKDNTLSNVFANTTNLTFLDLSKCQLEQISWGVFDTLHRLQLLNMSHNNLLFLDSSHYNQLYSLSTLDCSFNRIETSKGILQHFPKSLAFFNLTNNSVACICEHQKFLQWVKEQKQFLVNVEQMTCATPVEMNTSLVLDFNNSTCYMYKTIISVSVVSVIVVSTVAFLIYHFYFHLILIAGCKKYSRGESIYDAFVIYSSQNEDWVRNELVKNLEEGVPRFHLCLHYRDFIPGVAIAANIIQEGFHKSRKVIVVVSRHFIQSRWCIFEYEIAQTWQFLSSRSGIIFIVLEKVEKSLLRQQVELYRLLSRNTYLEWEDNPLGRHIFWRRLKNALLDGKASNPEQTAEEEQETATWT
Put plainly: Activation of TLR4 in C57BL/6 mouse dendritic cells assessed as induction of IL-12p40 secretion at 0.098 to 100 nM incubated for 24 hrs by ELISA. The following applies: Dendritic cell, dose nM 0.098-100, time 24.0 hrs. In short, it runs like this:
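D1 cells (immature spleen-derived DC line, C57BL/6 H-2b), 50 000 per well in R1-supplemented IMDM, given an equal volume of 2x compound in medium (500 μM DMSO stocks, sonicated 15 min). Incubated 24 h at 37 °C; IL-12p40 in supernatant measured by ELISA. MPLA served as TLR4 control; unconjugated peptide as negative control.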
(In an ELISA, binding on a coated surface is turned into a signal by an enzyme label.)

Assay [2] concerns Mus musculus. Nature of the assay: Induction of T-cell activation in C57BL/6 mouse assessed as induction of SIINFEKL-specific T-cell responses in blood at 5 nmol dosed intradermally followed by booster dose after 14 days and measured after 7 days. It counts as functional, organism-based. To be noted: time 21.0 day.
Assay [3] concerns Mus musculus. Put plainly: Induction of T-cell activation in C57BL/6 mouse assessed as induction of SIINFEKL-specific T-cell responses in inguinal lymph nodes at 5 nmol dosed intradermally followed by booster dose after 14 days and measured after 8 days. It is filed as functional, organism-based. The following applies: time 22.0 day.
The subject of assay [4] is Mus musculus. Put plainly: Induction of T-cell activation in C57BL/6 mouse assessed as induction of differentiation into effector memory T cells at 5 nmol dosed intradermally followed by booster dose after 14 days and measured after 7 days. It counts as functional, organism-based. To be noted: time 21.0 day.
In assay [5] the test system is Mus musculus. Put plainly: Induction of T-cell activation in C57BL/6 mouse assessed as induction of SIINFEKL-specific T-cell responses in blood at 5 nmol dosed intradermally. It counts as functional, organism-based.
Assay [6] concerns Mus musculus. Put plainly: Induction of T-cell activation in C57BL/6 mouse assessed as induction of differentiation into memory CD127+/KLRG1low responses at 5 nmol dosed intradermally followed by booster dose after 14 days and measured after 7 days. It is filed as functional, organism-based. The following applies: time 21.0 day.
The next assay deals with B3Z. Nature of the assay: Induction of T-cell activation in SIINFEKL-specific mouse B3Z cells at 0.875 to 7 uM by colorimetry based in-vitro antigen presentation assay. It is filed as functional. To be noted: dose microM 0.875-7.
Assay [7] deals with Mus musculus. Put plainly: Induction of T-cell activation in C57BL/6 mouse assessed as induction of SIINFEKL-specific T-cell responses in spleen at 5 nmol dosed intradermally followed by booster dose after 14 days and measured after 8 days. It is filed as functional, organism-based. The following applies: time 22.0 day.
Assay [8] concerns Mus musculus. Nature of the assay: Induction of T-cell activation in C57BL/6 mouse assessed as induction of specific killing of the SIINFEKL-loaded target cells in spleen at 5 nmol dosed intradermally followed by booster dose after 14 days and 1 week later injection of cells loaded with SIINFEKL peptide and measured after 18 hrs post last dose by CFSE staining based flow cytometric analysis. It is filed as functional, organism-based. The following applies: time 21.0 day. (In general: Flow cytometry measures light scatter and fluorescence of single cells or particles in a stream.)

Assay [9] relates to Mus musculus. Nature of the assay: Induction of T-cell activation in C57BL/6 mouse assessed as increase in SIINFEKL-specific CD8+ T cells level in inguinal lymph nodes at 5 nmol dosed intradermally followed by booster dose after 14 days and 1 week later injection of cells loaded with SIINFEKL peptide and measured after 18 hrs post last dose by CFSE staining based flow cytometric analysis. It counts as functional, organism-based. The following applies: time 21.0 day.

As to `CCCCCCCCCCC[C@H](CC(=O)N[C@H]1[C@H](OC[C@H](NC(=O)C[C@@H](CCCCCCCCCCC)OC(=O)CCCCCCCCC)C(=O)O)O[C@H](COC(=O)CCCCCCCCCCNC(C)=O)[C@@H](OP(=O)(O)O)[C@@H]1OC(=O)C[C@@H](CCCCCCCCCCC)OC(=O)CCCCCCCCC)OC(=O)CCCCCCCCC`, the outcome in assay [1] was inactive.
As to `CCCCCCCCCCC[C@H](CC(=O)N[C@H]1[C@H](OC[C@H](NC(=O)C[C@@H](CCCCCCCCCCC)OC(=O)CCCCCCCCC)C(=O)O)O[C@H](COC(=O)COCCOCCOCCNC(=O)CCCN2C(=O)CC(SCCC(=O)N[C@@H](CC(=O)O)C(=O)N[C@@H](CCC(=O)O)C(=O)N[C@H](C(=O)N[C@@H](CO)C(=O)NCC(=O)N[C@@H](CC(C)C)C(=O)N[C@@H](CCC(=O)O)C(=O)N[C@@H](CCC(N)=O)C(=O)N[C@@H](CC(C)C)C(=O)N[C@@H](CCC(=O)O)C(=O)N[C@@H](CO)C(=O)N[C@H](C(=O)N[C@H](C(=O)N[C@@H](CC(N)=O)C(=O)N[C@@H](Cc3ccccc3)C(=O)N[C@@H](CCC(=O)O)C(=O)N[C@@H](CCCCN)C(=O)N[C@@H](CC(C)C)C(=O)N[C@@H](C)C(=O)N[C@@H](C)C(=O)N[C@@H](C)C(=O)N[C@@H](C)C(=O)N[C@@H](C)C(=O)N[C@@H](CCCCN)C(N)=O)[C@@H](C)CC)[C@@H](C)CC)C(C)C)C2=O)[C@@H](OP(=O)(O)O)[C@@H]1OC(=O)C[C@@H](CCCCCCCCCCC)OC(=O)CCCCCCCCC)OC(=O)CCCCCCCCC` (stereo not given in full) ([Mpa](X2)DEVSGLEQLESIINFEKLAAAAAK-NH2), the result (in the assay on Mus musculus [2]; with Mus musculus [3]; in the assay on Mus musculus [4]; in assay [1] (filed as activator); in the assay with Mus musculus [5]; with Mus musculus [6]) was Active. Also, the result in the assay on B3Z and in the assay on Mus musculus [7] was Active.
As to `CCCCCCCCCCC[C@H](CC(=O)N[C@H]1[C@H](OC[C@H](NC(=O)C[C@@H](CCCCCCCCCCC)OC(=O)CCCCCCCCC)C(=O)O)O[C@H](COC(=O)COCCOCCOCCNC(C)=O)[C@@H](OP(=O)(O)O)[C@@H]1OC(=O)C[C@@H](CCCCCCCCCCC)OC(=O)CCCCCCCCC)OC(=O)CCCCCCCCC`, the result in assay [1] (filed as activator) was Active.
As to `CCCCCCCCCCC[C@@H](O)CC(=O)N[C@@H]1[C@@H](OC(=O)C[C@H](O)CCCCCCCCCCC)[C@H](O)[C@@H](CO[C@@H]2O[C@H](CO)[C@@H](OP(=O)(O)O)[C@H](OC(=O)C[C@@H](CCCCCCCCCCC)OC(=O)CCCCCCCCC)[C@H]2NC(=O)C[C@@H](CCCCCCCCCCC)OC(=O)CCCCCCCCC)O[C@H]1O`, the outcome in assay [1] (filed as activator) was Active.
As for `CCCCCCCCCCC[C@H](CC(=O)N[C@H]1[C@H](OC[C@H](NC(=O)C[C@@H](CCCCCCCCCCC)OC(=O)CCCCCCCCC)C(=O)O)O[C@H](CNC(=O)COCCOCCOCCNC(C)=O)[C@@H](OP(=O)(O)O)[C@@H]1OC(=O)C[C@@H](CCCCCCCCCCC)OC(=O)CCCCCCCCC)OC(=O)CCCCCCCCC`, in [1] (filed as activator), the outcome was Active.
For `CCCCCCCCCCC[C@H](CC(=O)N[C@H]1[C@H](OC[C@H](NC(=O)C[C@@H](CCCCCCCCCCC)OC(=O)CCCCCCCCC)C(=O)O)O[C@H](CNC(=O)COCCOCCOCCNC(=O)CCCN2C(=O)CC(SCCC(=O)N[C@@H](CC(=O)O)C(=O)N[C@@H](CCC(=O)O)C(=O)N[C@H](C(=O)N[C@@H](CO)C(=O)NCC(=O)N[C@@H](CC(C)C)C(=O)N[C@@H](CCC(=O)O)C(=O)N[C@@H](CCC(N)=O)C(=O)N[C@@H](CC(C)C)C(=O)N[C@@H](CCC(=O)O)C(=O)N[C@@H](CO)C(=O)N[C@H](C(=O)N[C@H](C(=O)N[C@@H](CC(N)=O)C(=O)N[C@@H](Cc3ccccc3)C(=O)N[C@@H](CCC(=O)O)C(=O)N[C@@H](CCCCN)C(=O)N[C@@H](CC(C)C)C(=O)N[C@@H](C)C(=O)N[C@@H](C)C(=O)N[C@@H](C)C(=O)N[C@@H](C)C(=O)N[C@@H](C)C(=O)N[C@@H](CCCCN)C(N)=O)[C@@H](C)CC)[C@@H](C)CC)C(C)C)C2=O)[C@@H](OP(=O)(O)O)[C@@H]1OC(=O)C[C@@H](CCCCCCCCCCC)OC(=O)CCCCCCCCC)OC(=O)CCCCCCCCC` (stereo not given in full) ([Mpa](X1)DEVSGLEQLESIINFEKLAAAAAK-NH2), the result in the assay on Mus musculus [2], in the assay on Mus musculus [3], in the assay on Mus musculus [4], with Mus musculus [5], in the assay on Mus musculus [6] and in the assay with B3Z was Active. Also, the outcome in the assay with Mus musculus [8], in the assay on Mus musculus [7] and in the assay on Mus musculus [9] was Active. For the same compound, the result in assay [1] was inactive.
On to `CCCCCCCCCCC[C@H](CC(=O)N[C@H]1[C@H](OC[C@H](NC(=O)C[C@@H](CCCCCCCCCCC)OC(=O)CCCCCCCCC)C(=O)O)O[C@H](CO)[C@@H](OP(=O)(O)O)[C@@H]1OC(=O)C[C@@H](CCCCCCCCCCC)OC(=O)CCCCCCCCC)OC(=O)CCCCCCCCC`, for which the result (in [1] (filed as activator); with Mus musculus [5]; in the assay on B3Z) was Active.
